Reference: ChEMBL document CHEMBL3098033, “Design, synthesis and biological evaluation of imine resveratrol derivatives as multi-targeted agents against Alzheimer's disease” (Eur J Med Chem, 2014)
Activity calls are given as the source filed them. The calls are words filed in the database; no cut-off is given here.

Tests used:
[1] = molecular target: Amyloid-beta precursor protein (Homo sapiens) (UniProt P05067); assay: Inhibition of amyloid beta (1 to 42) (unknown origin) self-induced aggregation at 20 uM after 46 to 48 hrs by thioflavin-T based fluorometric assay
Amyloid-beta precursor protein (Homo sapiens), sequence (P05067 whole entry): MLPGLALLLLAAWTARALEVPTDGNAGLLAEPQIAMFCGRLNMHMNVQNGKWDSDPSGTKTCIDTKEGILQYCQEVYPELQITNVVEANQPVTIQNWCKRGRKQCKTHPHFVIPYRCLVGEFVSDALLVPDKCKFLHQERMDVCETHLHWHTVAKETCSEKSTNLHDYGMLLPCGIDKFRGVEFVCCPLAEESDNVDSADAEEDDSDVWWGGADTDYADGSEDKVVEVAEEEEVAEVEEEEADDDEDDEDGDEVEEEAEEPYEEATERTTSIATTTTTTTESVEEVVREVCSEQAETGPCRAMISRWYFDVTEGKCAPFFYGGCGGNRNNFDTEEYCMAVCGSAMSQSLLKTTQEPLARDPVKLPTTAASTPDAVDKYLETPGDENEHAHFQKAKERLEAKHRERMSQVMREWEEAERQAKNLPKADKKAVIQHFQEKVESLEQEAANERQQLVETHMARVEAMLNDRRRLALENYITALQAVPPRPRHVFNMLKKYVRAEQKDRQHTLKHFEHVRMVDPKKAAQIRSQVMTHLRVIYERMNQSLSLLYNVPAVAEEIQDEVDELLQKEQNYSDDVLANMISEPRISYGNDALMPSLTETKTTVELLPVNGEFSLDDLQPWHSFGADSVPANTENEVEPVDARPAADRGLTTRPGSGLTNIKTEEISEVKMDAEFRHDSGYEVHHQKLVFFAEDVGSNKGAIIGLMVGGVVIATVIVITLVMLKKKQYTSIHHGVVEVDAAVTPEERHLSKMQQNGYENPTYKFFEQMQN
Summary of the method: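 HFIP-pretreated Aβ(1–42) redissolved at 25 μM in 50 mM phosphate buffer, pH 7.4. Compound at 20 μM final, with 10% final solvent, run in independent triplicates with a solvent control. Incubated in the dark at room temperature for 46–48 h without agitation. 5 μM ThT in glycine-NaOH pH 8.0 added, ex/em 446/490 nm. Inhibition = 100 − (IFi/IFo × 100).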

[2] = tested on: Radical scavenging activity; assay: Antioxidant activity assessed as DPPH free radical scavenging activity after 30 mins by spectrophotometric analysis; type: functional
Summary of the method: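 Methanolic DPPH at 400 μM combined with serially diluted sample (1:9 by volume), 30 min at 37 °C in the dark, absorbance at 517 nm. Scavenging % = [1 − (A − C)/B] × 100, with a sample-only blank and MeOH as negative control. IC50 values are mean ± SD of three determinations.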

[3] = molecular target: Amyloid-beta precursor protein (Homo sapiens) (UniProt P05067); assay: Inhibition of Cu2+-induced amyloid beta (1 to 42) (unknown origin) aggregation assessed as reduction of H2O2 production at 800 nM after 30 mins by HRP/Amplex red assay
Summary of the method: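 Mixture of CuCl2 400 nM, Aβ, compound 800 nM (1% DMSO) and sodium ascorbate 10 μM in phosphate buffer, 30 min at room temperature. Amplex Red/HRP working solution then added and incubated a further 30 min at room temperature. Fluorescence read at ex/em 530/590 nm, at least three measurements.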

SH-SY5Y [4] = assay: Neuroprotective activity in human SH-SY5Y cells assessed as inhibition H2O2-induced reduction of cell viability at 1.25 to 10 uM after 24 hrs by phase-contrast micrograph analysis; type: functional, cell-based; conditions: in the assay text read “MTT assay” for “phase-contrast micrograph analysis”
Summary of the method: (§1)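 SH-SY5Y cells seeded at 1×10^4 cells/well. After 24 h, medium replaced with compound (1.25, 2.5, 5, 10 μM) for 24 h at 37 °C. Cells then exposed to 100 μM H2O2 for 24 h and assessed by MTT, with phase-contrast images (200×). Viability given relative to cells without H2O2, three independent experiments.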

[5] = Cytotoxicity against human SH-SY5Y cells assessed as reduction of cell viability at 1 to 50 uM after 24 hrs by MTT assay; type: cell-based
Summary of the method: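 SH-SY5Y cells grown in EMEM/Ham's F-12 (1:1) with 10% FBS, penicillin and streptomycin, 37 °C, 5% CO2. Seeded at 1×10^4 cells/well, switched to serum-free medium, exposed to compound for 24 h. MTT 4 h at 37 °C, formazan dissolved in DMSO, A570 with 630 nm reference. Mean ± SD of three independent experiments.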

[6] = molecular target: Amyloid-beta precursor protein (Homo sapiens) (UniProt P05067); assay: Inhibition of Cu2+-induced amyloid beta (1 to 42) (unknown origin) aggregation at 50 uM after 24 hrs by thioflavin-T based fluorometric assay
Summary of the method: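 Aβ(1–42) at 25 μM final in HEPES pH 6.6 with NaCl, with or without 25 μM Cu2+, plus 50 μM compound, incubated at 37 °C for 24 h. Sample diluted into 50 mM glycine-NaOH pH 8.0 containing 5 μM ThT, read at ex/em 446/490 nm. Mean ± SD of three independent experiments.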

[7] = Metal chelating activity of the compound assessed as Fe2+-compound complex formation at 25 uM by UV-vis spectrometry; type: physicochemical
[8] = Metal chelating activity of the compound assessed as Cu2+-compound complex formation at 25 uM by UV-vis spectrometry; type: physicochemical
Summary of the method: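 Difference UV–vis spectra obtained by subtracting metal-alone and compound-alone spectra from the spectra of the mixture. Stoichiometry assessed with ligand fixed at 25 μmol/L and Cu2+ titrated from 2 to 50 μmol/L.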

[9] = Ratio of resveratrol IC50 to compound IC50 for DPPH free radical scavenging activity
SH-SY5Y [10] = assay: Neuroprotective activity in human SH-SY5Y cells assessed as inhibition H2O2-induced reduction of cell viability at 10 uM after 24 hrs by phase-contrast micrograph analysis; type: functional, cell-based; summary of the method: as §1

Row | Structure (SMILES) | inhibition [1] [%] | IC50 [2] [µM] | further results
1 | Oc1ccc(Cl)cc1/C=N/c1ccccc1 | 33.8 | > 2000 | 
2 | CN(C)c1ccc(/C=N/c2ccccc2O)cc1 | 55.8 | 45.1 | 
3 | O=C(O)CN(CCN(CC(=O)O)CC(=O)O)CC(=O)O |  |  | inhibition [3]: > 90%
4 | Oc1ccccc1/N=C/c1ccccc1F | 69.4 | 43.9 | 
5 | Oc1ccc(/C=N/c2ccccc2O)c(O)c1 | 63.1 | 37.8 | 
6 | Oc1ccc(/C=N/c2ccccc2O)cc1 | 70.9 | 26.5 | Activity (SH-SY5Y [4]): Active; Activity [5]: Non-toxic; inhibition [6]: 83.7%
7 | Oc1ccc(/C=N/c2ccccc2O)cc1O | 64.6 | 14.1 | Activity (SH-SY5Y [4]): Active; Activity [5]: Non-toxic; inhibition [3]: 80%; inhibition [6]: 68.1%; Activity [7]: Active; Activity [8]: Active; Ratio IC50 [9]: 7.7
8 | COc1ccc(/C=N/c2ccccc2O)cc1OC | 39.4 | 28.5 | 
9 | Oc1c(I)cc(Cl)c2cccnc12 |  |  | inhibition [3]: 75%; inhibition [6]: 66.7%
10 | Oc1ccccc1/C=N/c1ccccc1F | 27.8 | > 2000 | 
11 | Oc1ccc(/N=C/c2ccccc2O)cc1 | 71.2 | 399 | 
12 | Oc1ccccc1/C=N/c1ccccc1 [2-((PHENYLIMINO)METHYL)PHENOL] | 44.9 | > 2000 | 
13 | Oc1ccccc1/C=N/c1ccc(F)cc1 | 24.9 | > 2000 | 
14 | Oc1ccccc1/C=N/c1ccccc1O | 67.2 | 51.8 | 
15 | Oc1ccccc1/N=C/c1ccccc1 | 51.7 | 39.9 | 
16 | COc1ccc(O)c(/C=N/c2ccccc2)c1 | 29 | 794 | 
17 | Oc1cccc(/C=N/c2ccccc2O)c1 | 64.3 | 66.6 | 
18 | Oc1ccc(/C=C/c2cc(O)cc(O)c2)cc1 [RESVERATROL] | 64.2 | 109 | Activity (SH-SY5Y [10]): Active
19 | Oc1cccc(/N=C/c2ccccc2O)c1 | 66.1 | > 2000 | 
20 | Oc1ccccc1/C=N/c1cccc(F)c1 | 31.3 | > 2000 | 
21 | Oc1ccccc1/N=C/c1ccc(F)cc1 | 67.8 | 41.3 | 
22 | COc1ccc(/C=N/c2ccccc2O)cc1 | 35.7 | 32.7 | 
23 | Oc1ccccc1/N=C/c1cccc(F)c1 | 67.6 | 36.8 | Activity (SH-SY5Y [4]): Active; Activity [5]: Non-toxic; inhibition [6]: 70.2%
